Experimental data gathered from unrelated publications.
Lines come from different studies, so protocols differ.

Structure (SMILES)	host	matrix	route	dose	setting	Tmax [min]
COc1ccc2c3c1O[C@H]1C[C@@H](OC(=O)c4ccccc4)C=C[C@@]31CCN(C)C2	rat	brain	intravenous	5 mg/kg		4.8
COC(=O)C(NC(=O)c1cn(CCCCCF)c2ccccc12)C(C)(C)C (centres unmarked)	male Sprague-Dawley rat	plasma	subcutaneous	50 µg/kg		42.5
CC(C)(C)[C@H](NC(=O)[C@H](CCONC(=N)N)NC(=O)Cc1ccc(CNC(=N)N)cc1)C(=O)N[C@@H](CCONC(=N)N)C(=O)NCc1ccc(C(=N)N)cc1	male Sprague-Dawley rat	plasma	intraperitoneal	2.5 mg/kg		30
Cc1ncc(C)n2nc(/C=C/c3nc(N4CCCC4)cc(N4CCOCC4)n3)nc12	male Sprague-Dawley rat	plasma	oral	0.3 mg/kg		162
O=C(Nc1cccnn1)N1CCN([C@@H]2CCOc3cc(C(F)(F)F)ccc32)CC1	male Sprague-Dawley rat	plasma	oral	1 mg/kg		40.2
CN(C)C(=O)Oc1cc(OC(=O)N(C)C)cc(-c2cc3ccc(O)cc3o2)c1	male rat	plasma	oral	5 mg/kg		94.8
CCCCCCCC(=O)N[C@@H](CCCCN)C(=O)N[C@@H](CCCCN)C(=O)N[C@@H](C)C(=O)N[C@@H](CC(C)C)C(=O)N[C@@H](CCCCN)C(=O)N[C@@H](CC(C)C)C(=O)N[C@@H](C)C(=O)N[C@@H](CCCCN)C(=O)N[C@@H](CCCCN)C(=O)N1CCC[C@H]1C(=O)N[C@@H](CC(C)C)C(=O)N[C@@H](CCCCN)C(=O)N[C@@H](CC(C)C)C(=O)N[C@@H](CC(C)C)C(=O)N[C@@H](CCCCN)C(N)=O	male Sprague-Dawley rat	blood	intravenous	3 mg/kg	infusion	40.2
Cl.Cl.O=C(CCN1CCCCC1)c1ccc(-c2ccc(C(=O)CCN3CCCCC3)cc2)cc1	Sprague-Dawley rat	plasma	intravenous	5 mg/kg		1.8
